Rad51 HR inh: blocks human Rad51 in homologous recombination; hRad51 DNA strand exchange, fluorescence dequenching; inhibition, % at 10 µM; 200,000 compounds, 0.085% hits;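 active = inhibition above 40% at the single screening dose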
Target sequence (Q06609 whole entry, looked up): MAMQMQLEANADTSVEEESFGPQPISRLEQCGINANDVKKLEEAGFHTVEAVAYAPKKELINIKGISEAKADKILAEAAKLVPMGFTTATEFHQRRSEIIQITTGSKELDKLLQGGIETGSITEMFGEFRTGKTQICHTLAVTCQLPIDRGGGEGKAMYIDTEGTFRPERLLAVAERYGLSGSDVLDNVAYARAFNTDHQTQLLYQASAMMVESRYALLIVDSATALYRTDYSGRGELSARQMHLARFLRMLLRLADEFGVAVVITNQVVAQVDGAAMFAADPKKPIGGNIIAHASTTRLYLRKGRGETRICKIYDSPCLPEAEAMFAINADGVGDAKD
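Material: Human Rad51 nucleoprotein filaments preassembled on unlabelled ssDNA | Also added: Labelled 47-mer dsDNA for strand exchange | Dosing: Single dose, 10 µM final compound | Schedule: 30-min compound preincubation and 15-min exchange, both room temperature | Technique: Fluorescence dequenching at 485/520 nm | Measure: Percent inhibition relative to plate controls and blanks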
KCC2 mod: KCC2 (human) Cl- transport modulation. AID 1456. B-score of Tl+ flux slope (higher = more flux/activation; lower = inhibition) at 10 µM. KCC2 cells, thallium flux FluoZin-2 fluorescence. 190,000 compounds, 2.2% hits. Q9H2X9;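 active = thallium flux slope and its plate-corrected score both differing from the plate sample mean at a set confidence after two filtering rounds, in either direction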;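 also: slope of fluorescence scaled to starting intensity during 10 to 20 s after thallium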
ROMK mod: modulators of human ROMK potassium channel; P48048; Tet-inducible ROMK, thallium flux fluorescence; actives lie on both sides; B-score at 10 µM; 130,000 compounds, 2% hits; AID 1918;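 active = signal ratio slope over the read window, or its plate-corrected B-score, at least 3 SD from the plate mean, either direction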;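 also: B-score of the F/F0 ratio slope over 7 to 12 s after thallium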
PKD1 kinase inh: PKD1 (human) kinase inhibition | PKD1 kinase fluorescence polarization assay | Q15139 | 200,000 compounds, 0.056% hits | inhibition, % (concentration not given with the values); in the data active = inhibition above about 50%
KCC2 secondary: confirmation of human KCC2 transport modulators | shares compounds with KCC2 mod | normalised thallium flux (F/F0 slope) at 10 µM | HEK293-KCC2, thallium flux, FluoZin2 fluorescence; active compounds read high | 3,700 compounds, 15% hits;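 active = thallium flux slope above the same plate's solvent-only control mean plus 3 SD; inconclusive = the two replicate wells disagree; inactive = no significant difference from solvent-only control wells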
KCC2 bumet counter: thallium flux despite bumetanide block in KCC2 cells, secondary assay 3; shares compounds with KCC2 mod; HEK293-KCC2 + bumetanide/ouabain, thallium flux FluoZin2; active compounds read high; normalized thallium flux at 10 µM; 3,700 compounds, 49% hits;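 active = thallium entry rate above the same plate's blocked-transporter control wells by more than 3 SD; inconclusive = the two repeat wells disagree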;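 also: raw slope of fluorescence over initial fluorescence between 10 and 20 s after thallium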
KCC2 secondary2: confirmation of human KCC2 transport modulators; shares compounds with KCC2 mod; HEK293-KCC2, thallium flux FluoZin2 fluorescence; actives lie on both sides; F/F0 rise rate, 10–20 s post-thallium; normalized thallium flux at 10 µM; 3,700 compounds, 23% hits;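 active = thallium flux slope more than 3 SD above or below the plate's solvent-only control mean, mostly below; inconclusive = the two repeat wells disagreed; inactive = no significant shift from solvent-only controls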
HEK counter1: acts in parental HEK cells, KCC2 counter-screen; shares compounds with KCC2 mod; HEK293 parental cells, thallium flux FluoZin2, ouabain; baseline-ratio fluorescence slope, 10–20 s after thallium; thallium flux rate (normalised fluorescence) at 10 µM; 3,700 compounds, 46% hits;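 active = thallium flux rate significantly above the same plate's solvent-only control wells, beyond their mean plus 3 SD; inconclusive = the two replicate wells gave conflicting results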
KCC2 retest ouab: modulates human KCC2 on retest with ouabain; AID 1717; raw Tl+ flux slope (below DMSO = inhibition, above = activation) at 10 µM; HEK293-KCC2, thallium flux FluoZin2 fluorescence; bidirectional: low = inhibitor, high = activator; shares compounds with KCC2 mod; 3,700 compounds, 48% hits;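 active = thallium flux slope beyond 3 SD from same-plate DMSO control mean in most replicates, usually higher, sometimes lower; inconclusive = repeat tests gave conflicting results; inactive = no significant difference from controls in most replicates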;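 also: slope of initial-normalized fluorescence between seconds 10 and 20 after thallium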
HEK counter2: counter-screen for KCC2 modulators: effect in parental HEK293 cells; shares compounds with KCC2 mod; thallium flux FluoZin-2 fluorescence slope; thallium flux slope at 10 µM; 3,700 compounds, 33% hits;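 active = thallium flux slope above the same plate's solvent-control mean plus 3 SD in both duplicate wells; inconclusive = duplicate wells that disagreed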;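 also: run without ouabain in cells lacking the KCC2 cotransporter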
Hits are given with their value; 0 = inactive; ? = inconclusive; - = not tested or not shown. An excerpt weighted towards active compounds, which were near 3% of everything screened.

SMILES	Rad51 HR inh	KCC2 mod	ROMK mod	PKD1 kinase inh	KCC2 secondary	KCC2 bumet counter	KCC2 secondary2	HEK counter1	KCC2 retest ouab	HEK counter2
CS(=O)(=O)Nc1ccc2c(c1)C(=O)OC2	0	-	-	0	-	-	-	-	-	-
CN(C)CCCN(C(=O)c1ccco1)c1nc2ccc(Br)cc2s1	0	0	0	0	-	-	-	-	-	-
Cc1cc(C)n(C(=O)/C(C#N)=N/Nc2cc(Cl)cc(Cl)c2)n1	0	-7.72	0	0	?	?	0	0	0.0137	0
CCC(=O)Nc1cc(C)c(NC(=O)c2ccccc2OC)cn1	0	-	0	0	-	-	-	-	-	-
Cc1nc(C(=O)NNC(=O)c2ccc(Cl)cc2)c(C(F)(F)F)o1	0	17	0	-	0	0.03	0.039	0.024	0.035	0.02
O=C1CCc2ccccc2N1	0	-	-	-	-	-	-	-	-	-
O=C(Nc1nnc(SCc2ccc(F)cc2)s1)C1Cc2ccccc2CN1C(=O)c1ccco1 (stereo not given)	0	-3.33	-	0	0	0	0.0249	0	0.0165	0
CSc1nnc(-c2cc3c(s2)-c2ccccc2CC3)o1	0	0	-	0	-	-	-	-	-	-
Cc1cc(C)c(C)c(S(=O)(=O)N[C@@H](C)C(=O)OCC(N)=O)c1C	0	0	0	0	-	-	-	-	-	-
COc1ccc([N+](=O)[O-])cc1N(CC(=O)NCCC1=CCCCC1)S(C)(=O)=O	0	0	0	0	-	-	-	-	-	-
CC(=O)Nc1ccc(S(=O)(=O)N(C)CC(=O)OCC(=O)N2CCc3ccccc32)cc1	-	-3.82	0	0	0	0	0	?	0.0196	?
Cc1cc(NC(=O)COC(=O)COc2cccc3c2OC(C)(C)C3)no1	0	0	0	0	-	-	-	-	-	-
Cc1noc(C)c1CN1C(=O)NC2(CCc3ccccc3C2)C1=O (stereo not given)	0	0	-	0	0	0	0	0	0	0
Cc1cc(F)ccc1NCC(=O)Nc1ccccc1Br	0	0	-	0	-	-	-	-	-	-
Cc1ccc2[nH]c3c(N4CCN(Cc5ccccc5)CC4)ncnc3c2c1	0	-	0	0	0	0	0.022	0	?	0
CN(Cc1ccccc1)c1nc2nonc2nc1N1CCCC(CN2CCCC2=O)C1 (stereo not given)	-	-5.4	-	-	0	0	0.019	0	0	0
O=C(c1ccc(CSc2nc3ccncc3[nH]2)cc1)N1CCCCC1	-	0	0	0	-	-	-	-	-	-
Cc1cc(NC(=O)CSc2ccc(-c3ccccc3)nn2)no1	0	-7.4	-	0	0	0	0.024	?	0.013	0
Cc1cc(C)n2nc(SCCCC(=O)c3ccc(F)cc3)nc2n1	0	0	0	0	-	-	-	-	-	-
COc1ccccc1C(=O)NC1CCCCCCC1	0	0	0	0	-	-	-	-	-	-
COC(=O)CC1C(=O)NCCN1C(=O)CSc1nc2ccccc2c(=O)n1CC(C)C (stereo not given)	0	21.9	0	0	0	0.0351	0.04	0.0324	0.0375	0.0265
CC1CCCC(C)N1c1nnc(NC(=O)c2cc(-c3ccc(Br)cc3)on2)s1 (stereo not given)	-	12.3	-	0	0	0.0204	0	0.011	?	?
O=C(NC(=S)Nc1ccc(CN2CCCCC2)cc1)c1ccco1	0	4.05	0	0	0	0.0349	0	0.0154	0.0424	?
COc1cc(-c2c(C#N)c(=O)[nH]c3c2c(C)nn3-c2ccccc2)ccc1O	0	-5	0	0	0	0	0	0	?	0

Assay outcomes from PubChem BioAssay.
